The values below come from ChEMBL document CHEMBL1255300, “Pharmacodynamics of the antibacterial effect and emergence of resistance to tomopenem, formerly RO4908463/CS-023, in an in vitro pharmacokinetic model of Staphylococcus aureus infection” (Antimicrob Agents Chemother, 2008).

Experiment [1] concerns Staphylococcus aureus. Nature of the experiment: Antibacterial activity against methicillin-resistant Staphylococcus aureus 33829 infected in in vitro pharmacokinetic model assessed as time required to 99.9% killing at 750 mg, iv every 8 hrs using 10^6 CFU/ml inoculum. Type of experiment: functional. Put shortly:
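Single-compartment dilutional in vitro PK model, 10% Mueller-Hinton broth, 37°C, stirred, dilution 132 ml/h. […] Inoculum 10^6 CFU/ml (added 45 min pre-dose) or 10^8 CFU/ml (run overnight). Viable counts by spiral plating, beta-lactamase neutralization, detection limit 10^2 CFU/ml. At least triplicate.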

The test system of experiment [2] is Staphylococcus aureus. Nature of the experiment: Antibacterial activity against methicillin-resistant Staphylococcus aureus 33815 infected in in vitro pharmacokinetic model assessed as reduction in viable count at 750 mg, iv every 8 hrs measured after 12 hrs using 10^6 CFU/ml inoculum. Type of experiment: functional. Put shortly:
(§1)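 Single-compartment dilutional in vitro PK model, 37°C, stirred, in 10% Mueller-Hinton broth. […] Inoculum 10^6 CFU/ml from a 24-h plate culture was added 45 min before dosing. Viable counts by spiral plating on nutrient agar with β-lactamase neutralization. Log change was taken from time 0; detection limit 10^2 CFU/ml; at least triplicate.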

The test system of experiment [3] is Staphylococcus aureus. Nature of the experiment: Antibacterial activity against methicillin-resistant Staphylococcus aureus 33829 assessed as viable count at 4 times of MIC after 48 hrs using 10^6 CFU/ml inoculum. Type of experiment: functional, organism-based.
The test system of experiment [4] is Staphylococcus aureus. Nature of the experiment: AUBKC (0 to 48 hrs) in methicillin-resistant Staphylococcus aureus 33829 infected in in vitro pharmacokinetic model at 1500 mg, iv every 8 hrs using 10^6 CFU/ml inoculum. Type of experiment: functional. Put shortly: (§2)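 Single-compartment dilutional in vitro PK model at 37°C in 10% Mueller-Hinton broth, stirred, flow 132 ml/h. […] Inoculum 10^6 CFU/ml added 45 min before dosing, or 10^8 CFU/ml run overnight. Viable counts with β-lactamase neutralisation. AUBKC by log-linear trapezoidal rule, at least triplicate.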

The subject of experiment [5] is Staphylococcus aureus. Briefly: T>MIC in methicillin-resistant Staphylococcus aureus 33820 infected in vitro pharmacokinetic model at 1500 mg, iv every 8 hrs. Type of experiment: functional.
In experiment [6] the test system is Staphylococcus aureus. Briefly: Antibacterial activity against methicillin-sensitive Staphylococcus aureus 5956 infected in in vitro pharmacokinetic model assessed as reduction in viable count at 750 mg, iv every 8 hrs measured after 24 hrs using 10^6 CFU/ml inoculum. Type of experiment: functional.
Experiment [7] concerns Staphylococcus aureus. Briefly: Antibacterial activity against methicillin-resistant Staphylococcus aureus 33815 in in vitro pharmacokinetic model assessed as viable count at 2 times of MIC. The experiment is classed as functional. Put shortly: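 Preexposure population analysis profile: model sample at time zero plated on nutrient agar with tomopenem at multiples of the MIC. Growth counted as log CFU/ml, detection limit 2 log10.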

Experiment [8] has as its system Staphylococcus aureus. Briefly: T>MIC for 2-log drop in count in methicillin-resistant Staphylococcus aureus 33922 in in vitro pharmacokinetic model after 24 hrs using 10^6 CFU/ml inoculum. The experiment is classed as functional.
The test system of experiment [9] is Staphylococcus aureus. Nature of the experiment: Antibacterial activity against methicillin-resistant Staphylococcus aureus 33820 infected in in vitro pharmacokinetic model assessed as reduction in viable count at 1500 mg, iv every 8 hrs measured after 24 hrs using 10^6 CFU/ml inoculum. Type of experiment: functional. Put shortly:
as §1

Experiment [10] relates to Staphylococcus aureus. Nature of the experiment: AUBKC (0 to 24 hrs) in methicillin-sensitive Staphylococcus aureus 5956 infected in in vitro pharmacokinetic model at 750 mg, iv every 8 hrs using 10^6 CFU/ml inoculum. Type of experiment: functional.
Experiment [11] deals with Staphylococcus aureus. Nature of the experiment: Antibacterial activity against methicillin-resistant Staphylococcus aureus 33815 infected in in vitro pharmacokinetic model assessed as time required to 99.9% killing at 1500 mg, iv every 8 hrs using 10^8 CFU/ml inoculum. Type of experiment: functional. Put shortly:
(§3)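 T99 and T99.9 were taken as the times for the count to fall 99% or 99.9% from time 0, using serial viable counts over 48 h. Inoculum was 10^8 CFU/ml, grown overnight in the model before dosing.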

Experiment [12] deals with Staphylococcus aureus. Nature of the experiment: AUBKC (0 to 48 hrs) in methicillin-resistant Staphylococcus aureus 33829 infected in in vitro pharmacokinetic model at 750 mg, iv every 8 hrs using 10^6 CFU/ml inoculum. The experiment is classed as functional. Put shortly:
as §2

The test system of experiment [13] is Staphylococcus aureus. Nature of the experiment: AUBKC (0 to 48 hrs) in methicillin-resistant Staphylococcus aureus 33815 infected in in vitro pharmacokinetic model at 1500 mg, iv every 8 hrs using 10^8 CFU/ml inoculum. Type of experiment: functional. Put shortly:
as §2

Experiment [14] deals with Staphylococcus aureus. Nature of the experiment: T>MIC for 4-log drop in count in methicillin-resistant Staphylococcus aureus 33815 in in vitro pharmacokinetic model after 24 hrs using 10^6 CFU/ml inoculum. The experiment is classed as functional.
Experiment [15] has as its system Staphylococcus aureus. Briefly: Antibacterial activity against methicillin-resistant Staphylococcus aureus 33815 infected in in vitro pharmacokinetic model assessed as time required to 99.9% killing at 750 mg, iv every 8 hrs using 10^8 CFU/ml inoculum. Type of experiment: functional. Put shortly:
as §3

The test system of experiment [16] is Staphylococcus aureus. Nature of the experiment: Antibacterial activity against methicillin-sensitive Staphylococcus aureus 5956 infected in in vitro pharmacokinetic model assessed as reduction in viable count at 750 mg, iv every 8 hrs measured after 36 hrs using 10^6 CFU/ml inoculum. The experiment is classed as functional.

Active and inactive are the calls of the source. The rule behind the calls is not given here. A value given as a limit tells only on which side of the number the result lay.

Regarding `C[C@@H](O)[C@H]1C(=O)N2C(C(=O)O)=C(S[C@H]3C[C@@H](C(=O)N4CC[C@H](NC(=O)CNC(=N)N)C4)N(C)C3)[C@H](C)[C@H]12` [TOMOPENEM], the Time with Staphylococcus aureus [1] turned out to be 12 h; with Staphylococcus aureus [11] it was 24 h; in the experiment with Staphylococcus aureus [15] it was 24 h. For the same compound, the log10CFU/ml in the experiment with Staphylococcus aureus [2] is 4.2; in the experiment on Staphylococcus aureus [6] it was 4.3; in the experiment with Staphylococcus aureus [7], <2; in the experiment with Staphylococcus aureus [9], 4.2; with Staphylococcus aureus [16], 4.5. Besides, the outcome with Staphylococcus aureus [3] was Active. Besides, the AUBC in the experiment with Staphylococcus aureus [4] came to 37.4 log10CFU/ml.hr; in the experiment on Staphylococcus aureus [10] it was 27.6 log10CFU/ml.hr; in the experiment with Staphylococcus aureus [12], 25 log10CFU/ml.hr; in the experiment with Staphylococcus aureus [13] it was 152.6 log10CFU/ml.hr. Moreover, the “fT>MIC” value with Staphylococcus aureus [5] amounted to 98%; with Staphylococcus aureus [8], 5.4%; with Staphylococcus aureus [14], 29.6%.
